Laboratory results published in ChEMBL document CHEMBL1255304, “In vitro phenotypic susceptibility of human immunodeficiency virus type 2 clinical isolates to protease inhibitors” (Antimicrob Agents Chemother, 2008).

How the values were obtained:
[1] = tested on: Human immunodeficiency virus 2; assay: Antiviral activity against HIV 2 subtype H expressing 10I-34E-40P-41Y-60H-63N-70T-73G-82F-89L-92E protease gene sequence from HIV2 infected patient plasma and PBMC obtained at T1 during compound treatment measured after 13 months; format: functional, organism-based; details: Human immunodeficiency virus 2, subtype H
Summary of the method: (§1)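 Virus isolated by PBMC coculture from patient samples taken before (T0) or during (T1, T2) protease inhibitor exposure, with protease genes sequenced from plasma and PBMC isolates. Susceptibility was tested in the ANRS PBMC assay, and the 50% inhibitory concentration (IC50) was reported.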

[2] = tested on: Human immunodeficiency virus 2; assay: Antiviral activity against HIV 2 subtype A clinical isolate expressing 14H-17D-43T-68N/D protease gene sequence from HIV2 infected patient plasma and PBMC obtained before compound treatment measured after 13 months; format: functional, organism-based; details: Human immunodeficiency virus 2, subtype A; summary of the method: as §1
[3] = tested on: Human immunodeficiency virus 2; assay: Antiviral activity against HIV 2 subtype A clinical isolate expressing 5L/F-14Y/H-17G/D-43T-54I/M-62V/A-70R/K-71I protease gene sequence from HIV2 infected patient plasma and PBMC obtained at T1 during compound treatment measured after 13 months; format: functional, organism-based; details: Human immunodeficiency virus 2, subtype A; summary of the method: as §1
[4] = tested on: Human immunodeficiency virus 2; assay: Antiviral activity against HIV 2 subtype A clinical isolate expressing 14H-60K/N-65E protease gene sequence from HIV2 infected patient plasma and PBMC obtained before compound treatment measured after 13 months; format: functional, organism-based; details: Human immunodeficiency virus 2, subtype A; summary of the method: as §1
[5] = tested on: Human immunodeficiency virus 2; assay: Antiviral activity against HIV 2 subtype A clinical isolate expressing 54M-65E-71I-74N-90M protease gene sequence from HIV2 infected patient plasma and PBMC obtained at T1 during compound treatment measured after 13 months; format: functional, organism-based; details: Human immunodeficiency virus 2, subtype A; summary of the method: as §1
[6] = tested on: Human immunodeficiency virus 2; assay: Antiviral activity against HIV 2 subtype A clinical isolate expressing 10I-17D-40D-43I-46V-66V/A-70R/K protease gene sequence from HIV2 infected patient plasma and PBMC obtained before compound treatment measured after 13 months; format: functional, organism-based; details: Human immunodeficiency virus 2, subtype A; summary of the method: as §1
[7] = tested on: Human immunodeficiency virus 2; assay: Antiviral activity against HIV 2 subtype A clinical isolate expressing 10I-17D-40D-43I-45K/R-46V-54M-64I/V-69K/R-71V/I-90M protease gene sequence from HIV2 infected patient plasma and PBMC obtained at T1 during compound treatment measured after 13 months; format: functional, organism-based; details: Human immunodeficiency virus 2, subtype A; summary of the method: as §1
[8] = tested on: Human immunodeficiency virus 2; assay: Antiviral activity against HIV 2 subtype A clinical isolate expressing 14H-40D-70K-72R/K-91T/S protease gene sequence from HIV2 infected patient plasma and PBMC obtained before compound treatment measured after 13 months; format: functional, organism-based; details: Human immunodeficiency virus 2, subtype A; summary of the method: as §1
[9] = tested on: Human immunodeficiency virus 2; assay: Antiviral activity against HIV 2 subtype A clinical isolate expressing 10I-40D-43I-70K-82F-84V-85L-89V-90M-91T/L-98N/K protease gene sequence from HIV2 infected patient plasma and PBMC obtained at T1 during compound treatment measured after 13 months; format: functional, organism-based; details: Human immunodeficiency virus 2, subtype A; summary of the method: as §1
[10] = tested on: Human immunodeficiency virus 2; assay: Antiviral activity against HIV 2 subtype A clinical isolate expressing 10V/I-40D-43I-56V-70K-82F-84V-89V-90M protease gene sequence from HIV2 infected patient plasma and PBMC obtained at T2 during compound treatment measured after 3 months; format: functional, organism-based; details: Human immunodeficiency virus 2, subtype A; summary of the method: as §1
[11] = tested on: Human immunodeficiency virus 2; assay: Antiviral activity against HIV 2 subtype B clinical isolate expressing 14Y-61N-99L protease gene sequence from HIV2 infected patient plasma and PBMC obtained before compound treatment measured after 13 months; format: functional, organism-based; details: Human immunodeficiency virus 2, subtype B\r\n; summary of the method: as §1
[12] = tested on: Human immunodeficiency virus 2; assay: Antiviral activity against HIV 2 subtype B clinical isolate expressing 14Y-19P-33I-61N-71I-75M-84V-90M protease gene sequence from HIV2 infected patient plasma and PBMC obtained at T1 during compound treatment measured after 13 months; format: functional, organism-based; details: Human immunodeficiency virus 2, subtype B\r\n; summary of the method: as §1
[13] = tested on: Human immunodeficiency virus 2; assay: Antiviral activity against HIV 2 subtype B clinical isolate expressing 14Y-19P-61N-64V-71I-90M-95I protease gene sequence from HIV2 infected patient plasma and PBMC obtained at T2 during compound treatment measured after 3 months; format: functional, organism-based; details: Human immunodeficiency virus 2, subtype B\r\n; summary of the method: as §1
[14] = tested on: Human immunodeficiency virus 2; assay: Antiviral activity against HIV 2 subtype B clinical isolate expressing 12T-14Y-19P-40N-41D-61N-62I-96S-99L protease gene sequence from HIV2 infected patient plasma and PBMC obtained before compound treatment measured after 13 months; format: functional, organism-based; details: Human immunodeficiency virus 2, subtype B\r\n; summary of the method: as §1
[15] = tested on: Human immunodeficiency virus 2; assay: Antiviral activity against HIV 2 subtype B clinical isolate expressing 12Q-14R-17G/D-19P-61N-62I-92A protease gene sequence from HIV2 infected patient plasma and PBMC obtained before compound treatment measured after 13 months; format: functional, organism-based; details: Human immunodeficiency virus 2, subtype B\r\n; summary of the method: as §1
[16] = tested on: Human immunodeficiency virus 2; assay: Antiviral activity against Human immunodeficiency virus type 2 (ISOLATE ROD) after 13 months; format: functional, organism-based; details: Human immunodeficiency virus 2, ISOLATE ROD
Summary of the method: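 Reference strain ROD was tested in the ANRS PBMC assay alongside the clinical isolates, and the 50% inhibitory concentration (IC50) was reported.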

[17] = Antiviral activity against Human immunodeficiency virus type 1 (BRU ISOLATE) after […]; format: functional; details: Human immunodeficiency virus 1
[18] = tested on: Human immunodeficiency virus 2; assay: Antiviral activity against HIV 2 subtype H expressing 10I-40P-41Y-60H-63N-70T-73G-89L-92E protease gene sequence from HIV2 infected patient plasma and PBMC obtained before compound treatment measured after 13 months; format: functional, organism-based; details: Human immunodeficiency virus 2, subtype H; summary of the method: as §1

| Structure (SMILES) | IC50 [1] [nM] | IC90 [1] [nM] | IC50 [2] [nM] | IC90 [2] [nM] | IC50 [3] [nM] | IC90 [3] [nM] | IC50 [4] [nM] | IC90 [4] [nM] | IC50 [5] [nM] | IC90 [5] [nM] | IC50 [6] [nM] | IC90 [6] [nM] | IC50 [7] [nM] | IC90 [7] [nM] | IC50 [8] [nM] | IC90 [8] [nM] | IC50 [9] [nM] | IC90 [9] [nM] | IC50 [10] [nM] | IC90 [10] [nM] | other results |
| --- | --- | --- | --- | --- | --- | --- | --- | --- | --- | --- | --- | --- | --- | --- | --- | --- | --- | --- | --- | --- | --- |
| Cc1cccc(C)c1OCC(=O)N[C@@H](Cc1ccccc1)[C@@H](O)C[C@H](Cc1ccccc1)NC(=O)[C@H](C(C)C)N1CCCNC1=O [LOPINAVIR] | 3200 | 8700 | 30 | 80 | 40 | 400 | 40 | 200 | 400 | 3300 | 20 | 200 | 1700 | 8500 | 20 | 80 | 100 | 800 | 100 | 1100 | IC50 [11]: 40 nM; IC90 [11]: 70 nM; IC50 [12]: 200 nM; IC90 [12]: 1500 nM; IC50 [13]: 100 nM; IC90 [13]: 900 nM; IC50 [14]: 30 nM; IC90 [14]: 100 nM; IC50 [15]: 20 nM; IC90 [15]: 200 nM; IC50 [16]: 20 nM; IC90 [16]: 70 nM; IC50 [17]: 30 nM; IC90 [17]: 100 nM; IC50 [18]: 60 nM; IC90 [18]: 500 nM |
| Cc1c(O)cccc1C(=O)N[C@@H](CSc1ccccc1)[C@H](O)CN1C[C@H]2CCCC[C@H]2C[C@H]1C(=O)NC(C)(C)C [NELFINAVIR] | 9000 | 24000 | 30 | 300 | 14000 | 110000 | 60 | 800 | 3800 | 53000 | 50 | 400 | 1200 | 15000 | 200 | 400 | > 17600 | > 17600 | 10000 | 81000 | IC50 [11]: 200 nM; IC90 [11]: 1000 nM; IC50 [12]: 14000 nM; IC90 [12]: 107000 nM; IC50 [13]: > 17600 nM; IC90 [13]: > 17600 nM; IC50 [14]: 60 nM; IC90 [14]: 200 nM; IC50 [15]: 40 nM; IC90 [15]: 800 nM; IC50 [16]: 50 nM; IC90 [16]: 900 nM; IC50 [17]: 2 nM; IC90 [17]: 100 nM; IC50 [18]: 40 nM; IC90 [18]: 300 nM |
| CC(C)(C)NC(=O)[C@@H]1C[C@@H]2CCCC[C@@H]2CN1C[C@@H](O)[C@H](Cc1ccccc1)NC(=O)[C@H](CC(N)=O)NC(=O)c1ccc2ccccc2n1 [SAQUINAVIR] | 7300 | 31000 | < 6 | < 6 | > 12500 | > 12500 | 5 | 50 | > 12500 | > 12500 | 2 | 20 | 90 | 700 | 5 | 20 | 6400 | 51000 | 22000 | 180000 | IC50 [11]: 14000 nM; IC90 [11]: 82000 nM; IC50 [12]: 8200 nM; IC90 [12]: 65000 nM; IC50 [13]: 6700 nM; IC90 [13]: 52000 nM; IC50 [14]: 7 nM; IC90 [14]: 20 nM; IC50 [15]: 60 nM; IC90 [15]: 300 nM; IC50 [16]: 10 nM; IC90 [16]: 90 nM; IC50 [17]: 10 nM; IC90 [17]: 40 nM; IC50 [18]: 30 nM; IC90 [18]: 300 nM |
| CCC[C@@]1(CCc2ccccc2)CC(O)=C([C@H](CC)c2cccc(NS(=O)(=O)c3ccc(C(F)(F)F)cn3)c2)C(=O)O1 [TIPRANAVIR] | 7300 | 16000 | 300 | 2200 | 6700 | 26000 | 300 | 2500 | 4700 | 14000 | 300 | 2700 | 4100 | 23000 | 400 | 4200 | 2800 | 16000 | 4800 | 29000 | IC50 [11]: 400 nM; IC90 [11]: 1700 nM; IC50 [12]: 4800 nM; IC90 [12]: 17000 nM; IC50 [13]: 4000 nM; IC90 [13]: 12000 nM; IC50 [14]: 400 nM; IC90 [14]: 3000 nM; IC50 [15]: 300 nM; IC90 [15]: 2600 nM; IC50 [16]: 400 nM; IC90 [16]: 3500 nM; IC50 [17]: 50 nM; IC90 [17]: 400 nM; IC50 [18]: 400 nM; IC90 [18]: 800 nM |
